Screens as filed in PubChem.
STAT1 inh: STAT1 signaling inhibitors, primary screen, cell-based, HTS, luciferase reporter; NIH 3T3 STAT1-luciferase reporter, IFN-gamma, luminescence; inhibition, % at 5.5 µM; 200,000 compounds, 0.35% hits; AID 920, 2007;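 active means inhibition above a set limit, the mean inhibition across all tested compounds plus 3 SD, cut at about 34% in these data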
STAT3 blocker: IL-6 driven STAT3 reporter inhibitors, primary screen, U3A cells, luciferase, luminescence, MLSCN library. IL-6 STAT3-luciferase reporter; host cell line lacks STAT1. inhibition, % at 5.5 µM. 190,000 compounds, 0.89% hits. AID 862, 2007;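 active means inhibition above the mean inhibition across all screened compounds plus 3 SD, cut at about 44% in these data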
STAT1 activator: STAT1 signaling activators, primary screen, cell-based, HTS, luciferase reporter. 200,000 compounds, 2.6% hits. activation (% of control), % at 5.5 µM. NIH 3T3 STAT1-luciferase reporter, IFN-gamma, luminescence; 100% = IFN-gamma alone, no compound. AID 932, 2007;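 active means activation above the screen-wide mean activation plus 3 SD, cut at about 130% in these data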
STAT3 activator: IL-6 driven STAT3 reporter potentiators, primary screen, U3A cells, luciferase, luminescence, MLSCN library; IL-6 STAT3-luciferase reporter; 100% = signal with IL-6 EC80 alone; activation (% of control), % at 5.6 µM; 190,000 compounds, 0.91% hits; AID 871, 2007;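 active means activation above the screen-wide mean of compound activation plus 3 SD, cut at about 130% in these data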
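Material: STAT3-luciferase reporter U3A cells; Probe or stimulus: IL-6 (33 ng/mL); Incubation: compound pre-incubation 1 h before IL-6, then 6 h stimulation at 37 °C; Technique: luminescence from STAT3-driven luciferase reporter; Evaluation: % activation versus median of IL-6-stimulated wells; Controls: IL-6-only high control.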
APP 5'UTR act: activators of APP 5'UTR luciferase reporter, primary screen, SH-SY5Y cells; 190,000 compounds, 1% hits; SH-SY5Y APP 5'UTR luciferase reporter, luminescence; zero percent = DMSO vehicle wells; activation, % at 2 µM;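 active means activation above a set limit, based on mean plus 3 SD of controls, cut at about 140% in these data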
NF-kB expr up: activators of NF-kB expression in neurons, primary screen, cell-based, HTS; human neuronal cells, NF-kB reporter expression; hits give high values; fold change at 12.5 µM; 190,000 compounds, 1.6% hits; in the data active means fold change above about 3.3
Each line names hits and unclear results; the compound was inactive in the other large screens. The list is not random: actives were taken first. Their share in the collection is about 4.9%.

Cc1ccc(-c2nnn(CC(=O)N(CCN3CCOCC3)C(C(=O)NC3CCCC3)c3ccncc3)n2)o1 (configuration not stated)	none
Cc1ccc(/C(N)=N/OC(=O)CSc2ccccc2)cc1	STAT1 activator 130, APP 5'UTR act 180
Cc1ccc2oc(C(=O)Nc3nnc(C)s3)c(C)c2c1	STAT1 activator 140.9, NF-kB expr up 4.7
Cc1ccc(CNC(=O)c2ccc([N+](=O)[O-])o2)cc1	NF-kB expr up 3.55
C(=N\N(c1ccccc1)c1ccccc1)/c1ccc(N2CCOCC2)s1	none
O=C(Nc1nnc(Cc2ccc(Cl)cc2)s1)C1CCCO1 (configuration not stated)	none
c1ccc2c(c1)oc1c(NCC3CCCO3)ncnc12 (configuration not stated)	none
CCOC(=O)c1cc(-c2ccc(F)cc2)n(CC(=O)NCc2cccnc2)c1C	none
CC(=O)Nc1ccccc1NC(=O)C/C(C)=N/NC(=O)c1ccccn1	STAT1 activator 131
Cc1nc2ccc(NC(=O)c3cccnc3)cc2s1	none
COCCNC(=O)CCCn1c(=O)c2cc(OC)c(OC)cc2n(CC(=O)c2ccc(Cl)cc2)c1=O	none
O=C(N/N=C/c1ccc(Br)o1)c1ccc2c(c1)OCCO2	STAT1 activator 130.5
c1ccc(Nc2nc(-c3ccncc3)cs2)cc1	STAT1 activator 145.3
CCN1CC(CN(C)Cc2cn(-c3ccc(C)cc3)nc2-c2cccc(C)c2)CC1=O (configuration not stated)	none
CC(=O)c1ccc(NC(=O)CN(C)CC(=O)Nc2cccc(F)c2)cc1	none
CCN(CC(=O)NC(C)C)C(=O)[C@H](C)NC(=O)c1ccc(Br)cc1	none
O=c1c2oc3ccccc3c2ncn1Cc1ccc(F)cc1	none
Cc1nn(C)cc1/C=N/NC(=S)Nc1ccccc1	NF-kB expr up 3.4
Cc1ccn2cc(-c3cccc(NC(=O)C(C)C)c3)nc2c1	STAT1 activator 132
Nc1ncccc1OCc1ccc(Br)cc1	STAT1 activator 141
CCOc1cc(-c2noc(-c3cccnc3)n2)ccc1OC	none
COc1ccc(NC(=O)C(Sc2nnc(-c3ccncc3)n2-c2ccccc2C)c2ccccc2)cc1Cl (configuration not stated)	none
O=c1c(Br)c(N2CCCCC2)cnn1-c1ccccc1	STAT1 activator 146.6, APP 5'UTR act 166.5, NF-kB expr up 3.92
C/C(=N\NC(=O)c1ccccn1)c1ccc(C(=O)O)s1	STAT1 activator 133
CC(NC(=O)CCc1nnc(-c2ccc(-c3ccccc3)cc2)o1)c1nc2ccccc2[nH]1 (configuration not stated)	none
NS(=O)(=O)c1ccc(N=Nc2c(O)ccc3ccccc23)cc1	STAT1 activator 132.5
OCCC1CN(Cc2ccccc2-c2ccco2)CCN1Cc1ccccc1 (configuration not stated)	none
COc1cc(OC)cc(-c2cc3nc(C)c(CCC(=O)O)c(C)n3n2)c1	STAT1 inh 53.5, STAT3 blocker 87.6
C=CCN=C1NN=C(c2ccc3c(c2)OCCO3)CS1	STAT1 inh 63.6, STAT3 blocker 89.3
CCc1ccc(NC(=O)Nc2cccc(OC)c2)cc1	STAT1 activator 146, APP 5'UTR act 161
CCCOc1ccc(/C=N/Nc2ccccc2[N+](=O)[O-])c(O)c1	APP 5'UTR act 173
O=C1CN(C(=O)c2cc([N+](=O)[O-])ccc2Cl)C(c2ccc(F)cc2)c2cc(F)ccc2N1 (configuration not stated)	none
CCc1ccc(-c2cc(C(=O)N/N=C/c3c[nH]c4ccccc34)[nH]n2)cc1	APP 5'UTR act 208.4
CC(C)c1ccc(NC(=S)NNC(=O)c2cccnc2)cc1	none
COc1ccc(NC(=O)/C(=C\c2ccc3c(c2)OCO3)NC(C)=O)cc1	none
COCCNC(=O)C1CC(c2ccc([N+](=O)[O-])cc2)=NO1 (configuration not stated)	none
COc1ccccc1C(=O)NNC(=S)NC(=O)c1sc2ccccc2c1Cl	none
COc1ccc(NC(=O)c2ccc3nccnc3c2)cc1	STAT1 activator 131
O=C1CC(c2ccco2)CC(O)=C1C=Nc1cc(Cl)ccc1O (configuration not stated)	NF-kB expr up 3.36
CCCCNC(=O)NC(C(=O)OC)C12CC3CC(CC(C3)C1)C2 (configuration not stated)	none
CCN(CC)S(=O)(=O)c1cccc(-c2nc3n(n2)Cc2ccccc2-3)c1	none
Clc1cccc(Cl)c1/C=C/c1nc2ccccc2[nH]1	STAT1 activator 142.6, APP 5'UTR act 163.9, NF-kB expr up 7.15
Cc1cc(C)n2nc(C(=O)Nc3ccc4c(c3)OCO4)cc2n1	STAT1 activator 129.3, NF-kB expr up 3.33
CCCOc1ccc(C(=O)CCN2CCN(C(=O)OCC)CC2)cc1	none
Cc1ccc(C[n+]2cccc(-c3ccccc3)c2)c(C)c1	none
COc1ccc(-c2csc(-c3cccnc3)n2)cc1C	STAT1 activator 150
O=C(N/N=C/c1ccc[nH]1)c1ccccc1[N+](=O)[O-]	none
Cc1noc(C)c1COC(=O)Cc1ccc(Br)cc1	none
CCNC(=O)NC(=O)COC(=O)CCCc1nc2ccccc2s1	none
O=C(NC1CCCCCC1)c1cccc(N2CCCC2=O)c1	STAT1 activator 129.7
CCOC(=O)c1c(/N=C/c2cccc([N+](=O)[O-])c2O)sc(C)c1C	none
CC1(C)CC(=O)c2sc(NC(=O)c3ccccc3)nc2C1	APP 5'UTR act 170, NF-kB expr up 3.5
c1cncc(-c2nc(-c3ccc4c(c3)OCO4)cs2)c1	STAT1 activator 143
CCOc1ccc(C2=NNC(c3cccs3)=Nc3ccc(OC)cc32)cc1	NF-kB expr up 6.4
N#CC1=C(N)Oc2c(oc(CO)cc2=O)C1c1ccsc1 (configuration not stated)	none
CCOCCCNC(=S)Nc1cc(C)cc(C)c1	none
Cc1cccc(OCCn2c(=O)sc3ccccc32)c1	STAT1 activator 135.6
N#C/C(=C\c1ccc(Cl)c([N+](=O)[O-])c1)c1ccccn1	none
CCCCCc1ccc(-c2ccc(OC)cc2)nc1	STAT1 activator 139.5, NF-kB expr up 3.37
O=C(Nc1ccccc1NC(=O)c1csnn1)c1csnn1	none
COc1ccc(-c2nc(-c3ccccn3)no2)cc1	STAT1 inh 96.0, STAT3 blocker 108.8
Cc1csc2nc(CSc3nncn3-c3ccccc3)c(Br)n12	none
COc1ccccc1Nc1nc(NCC2CCCO2)c2ccccc2n1 (configuration not stated)	none
CCOC(=O)c1cc(-c2ccccc2)sc1N	STAT1 activator 135
CCOC(=O)c1sc(NC(=O)Nc2ccc(Cl)cc2)nc1C	STAT1 activator 129.1
COc1ccccc1N1CCN(Cc2ccc(O)c3ncccc23)CC1	NF-kB expr up 7.2
CNC(=O)c1sc(-c2ccc(Cl)cc2)nc1C	STAT1 activator 142 (no result: APP 5'UTR act)
CCOC(=O)c1noc(C)c1C(=O)Nc1nc(C)cc(C)n1	none
CC(C(=O)NCCC1=CCCCC1)c1ccc([N+](=O)[O-])cc1 (configuration not stated)	none
COc1ccc(NC(=O)CSc2ncnc3c2cnn3CCc2ccccc2)cc1	STAT3 blocker 45.6
N/C(=N\OCc1ccc([N+](=O)[O-])cc1)c1ccccn1	STAT1 inh 90, STAT3 blocker 110
